Among the data in ChEMBL document CHEMBL1137675, “Convenient one-pot synthesis of novel 2-substituted benzimidazoles, tetrahydrobenzimidazoles and imidazoles and evaluation of their in vitro antibacterial and antifungal activities” (2009) are MIC, inhibition zone (IZ) and zone of inhibition values, retold here.

The test system of experiment [1] is Trichoderma viride. Put plainly: Antifungal activity against Trichoderma viride at 28 degC after 72 hrs. The format is functional. The method, boiled down:
(§1)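 Filamentous fungi were kept on SDA at 28 °C. Spores from 7-day cultures were suspended in sterile normal saline to about 10⁵ cfu/ml, and about 0.1 ml was spread on SDA plates. Compounds were serially diluted two-fold in DMSO and impregnated on 8 mm discs, with a solvent control disc on each plate. Plates were held at 28 °C for 72 h or more, and inhibition zone diameter was read in mm.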

Experiment [2] concerns Trichoderma viride. The experiment is described as follows: Antifungal activity against Trichoderma viride at 30 ug/disk at 28 degC after 72 hrs. The format is functional, organism-based. The gist of the method: (§2)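 Disc diffusion on SDA; cultures were kept at 28 °C. Spores from 7-day cultures were suspended in sterile normal saline ([…] NaCl as printed) and diluted to about 10⁵ cfu/ml; about 0.1 ml was spread per plate. 8 mm discs carried compound from a DMSO stock, alongside a solvent disc and a nystatin disc. After 72 h or more at 28 °C, inhibition-zone diameter was read in mm.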

Experiment [3] relates to Helminthosporium. The experiment is described as follows: Antifungal activity against Helminthosporium oryzae 2537 ICAR at 28 degC after 72 hrs. The class given is functional. The gist of the method:
as §1

For experiment [4], the system named is Aspergillus niger. Put plainly: Antifungal activity against Aspergillus niger at 30 ug/disk at 28 degC after 72 hrs. The format is functional, organism-based. The method, boiled down: as §2
For experiment [5], the system named is Penicillium sp. Put plainly: Antifungal activity against Penicillium sp. at 30 ug/disk at 28 degC after 72 hrs. The class given is functional, organism-based. The gist of the method:
as §2

In experiment [6] the test system is Candida albicans. Put plainly: Antifungal activity against Candida albicans IOA-109 at 37 degC after 18 to 48 hrs. The format is functional.
For experiment [7], the system named is Candida albicans. Put plainly: Antifungal activity against Candida albicans IOA-109 at 30 ug/disk at 37 degC after 18 to 48 hrs. The class given is functional, organism-based. The method, boiled down: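 Disc diffusion on SDA. Inoculum was grown overnight in SD broth at 37 °C, centrifuged, and resuspended in sterile NSS to 10⁵ cfu/ml; about 0.1 ml was spread per plate. 8 mm discs carried compound from a DMSO stock, alongside a solvent disc and a nystatin disc. After 18–48 h at 37 °C, inhibition-zone diameter was read in mm.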

The test system of experiment [8] is Penicillium sp. Put plainly: Antifungal activity against Penicillium sp. at 28 degC after 72 hrs. The format is functional. The method, boiled down:
as §1

Experiment [9] has as its system Aspergillus niger. Put plainly: Antifungal activity against Aspergillus niger at 28 degC after 72 hrs. The class given is functional. The method, boiled down: as §1
Experiment [10] has as its system Helminthosporium. Put plainly: Antifungal activity against Helminthosporium oryzae 2537 ICAR at 30 ug/disk at 28 degC after 72 hrs. The class given is functional, organism-based. The gist of the method:
as §2

For experiment [11], the system named is Salmonella typhimurium. Put plainly: Antibacterial activity against Salmonella Typhimurium MTCC 98 at 30 ug/disk at 37 degC after 24 hrs by filter paper disk method. The class given is functional, Salmonella enterica subsp. enterica serovar Typhimurium. Conditions: Salmonella enterica, MTCC 98, 24 h; read-out: DIZ. The gist of the method:
(§3)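 Chloramphenicol was given as a reference antibiotic disc. Bacteria were grown overnight in nutrient broth at 37 °C and adjusted to 10⁵ cfu/ml in sterile NSS. About 0.1 ml was spread on NA plates next to 8 mm discs, including a solvent disc. Plates were incubated 24 h at 37 °C, and zones of inhibition were measured in mm.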

Experiment [12] deals with Bacillus subtilis. Put plainly: Antibacterial activity against Bacillus subtilis ATCC 6051 at 30 ug/disk at 37 degC after 24 hrs by filter paper disk method. The format is functional. The note with it: ATCC 6051, 24 h, read-out: DIZ. The gist of the method:
as §3

In experiment [13] the test system is Bacillus subtilis. Put plainly: Antibacterial activity against Bacillus subtilis ATCC 6051 at 37 degC after 24 hrs by filter paper disk method. The format is functional. Conditions: Bacillus subtilis, ATCC 6051, 24 h. The gist of the method: (§4)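 Compounds were taken from a 1 mg/ml DMSO stock and serially diluted two-fold over a 300 to 18.75 range, then loaded onto sterile 8 mm paper discs. Bacteria were grown overnight in nutrient broth at 37 °C, pelleted, and resuspended in sterile NSS to 10⁵ cfu/ml. About 0.1 ml was spread on NA plates. Plates were incubated 24 h at 37 °C with a solvent control disc, and inhibition zone diameter was read in mm.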

The subject of experiment [14] is Staphylococcus aureus. The experiment is described as follows: Antibacterial activity against Staphylococcus aureus MSSA 22 at 37 degC after 24 hrs by filter paper disk method. The format is functional. Conditions: Staphylococcus aureus, MSSA 22, 24 h. The gist of the method: as §4
In experiment [15] the test system is Escherichia coli. The experiment is described as follows: Antibacterial activity against Escherichia coli K-12 at 30 ug/disk at 37 degC after 24 hrs by filter paper disk method. Conditions: K-12, 24 h, read-out: DIZ. The class given is functional. The gist of the method:
(§5)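 Disc diffusion on nutrient agar. Inoculum was grown overnight in NA broth at 37 °C, centrifuged, and resuspended in sterile NSS to 10⁵ cfu/ml; about 0.1 ml was spread per plate. Sterile 8 mm discs carried compound, with a 1 mg/ml DMSO stock diluted two-fold from 300 to 18.75. Controls were a solvent disc and a chloramphenicol disc. After 24 h at 37 °C, inhibition-zone diameter was read in mm.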

Experiment [16] deals with Salmonella typhimurium. Put plainly: Antibacterial activity against Salmonella Typhimurium MTCC 98 at 37 degC after 24 hrs by filter paper disk method. The class given is functional, Salmonella enterica subsp. enterica serovar Typhimurium. Conditions: Salmonella enterica, MTCC 98, 24 h. The gist of the method: as §4
For experiment [17], the system named is Staphylococcus aureus. Put plainly: Antibacterial activity against Staphylococcus aureus MSSA 22 at 30 ug/disk at 37 degC after 24 hrs by filter paper disk method. Conditions: MSSA 22, 24 h, read-out: DIZ. The format is functional. The method, boiled down: as §5
The subject of experiment [18] is Escherichia coli. The experiment is described as follows: Antibacterial activity against Escherichia coli K-12 at 37 degC after 24 hrs by filter paper disk method. The note with it: Escherichia coli, K-12, 24 h. The format is functional. The method, boiled down: as §4

≈ marks a conversion by molar mass, not a printed value.

NYSTATIN: the MIC (usually the lowest concentration found to suppress growth) with Trichoderma viride [1] came out at 6 µg/mL; against Helminthosporium [3], 12.5 µg/mL; against Candida albicans [6], 6 µg/mL; with Penicillium sp. [8], 6 µg/mL; against Aspergillus niger [9], 12.5 µg/mL. The inhibition zone (IZ) in the experiment on Trichoderma viride [2] was 15 mm; with Aspergillus niger [4], 18 mm; with Penicillium sp. [5], 20 mm; with Candida albicans [7] it was 20 mm; in the experiment on Helminthosporium [10] it was 18 mm.
`O=C(N[C@H](CO)[C@H](O)c1ccc([N+](=O)[O-])cc1)C(Cl)Cl` [CHLORAMPHENICOL]: the zone of inhibition at 30 µg/disc with Salmonella typhimurium [11] was 20 mm; with Bacillus subtilis [12] it was 24 mm; in the experiment on Escherichia coli [15] it was 25 mm; with Staphylococcus aureus [17] it was 26 mm. Moreover, the MIC is 6 µg/mL (≈ 18.6 µM) against Bacillus subtilis [13], 12.5 µg/mL (≈ 38.7 µM) in the experiment with Staphylococcus aureus [14], 6 µg/mL (≈ 18.6 µM) against Salmonella typhimurium [16] and 12.5 µg/mL (≈ 38.7 µM) against Escherichia coli [18].
